Screening results from PubChem BioAssay.
RBBP9 inhibitor = blocks human serine hydrolase RBBP9; recombinant RBBP9, FP-Rh probe fluorescence polarization; inhibition, % at 7.94 µM; 220,000 tested, 0.2% active;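 active = inhibition above the campaign mean of all tested compounds plus 3 SD, cut at about 14% in these data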
Target sequence (O75884 whole entry, looked up): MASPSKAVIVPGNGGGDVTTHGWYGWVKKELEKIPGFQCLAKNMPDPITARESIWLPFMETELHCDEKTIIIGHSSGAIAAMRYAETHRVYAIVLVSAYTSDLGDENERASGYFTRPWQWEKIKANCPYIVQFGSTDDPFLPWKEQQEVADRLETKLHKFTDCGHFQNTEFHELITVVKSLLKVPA
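Material: RBBP9 protein. Amount: RBBP9 at 2.5 µM in dispensed solution, before mixing. Schedule: 30 min then 45 min, 25 °C. Medium: Tris buffer pH 8.0, NaCl, Pluronic. Measured by: fluorescence polarization. Measure: percent inhibition from mP, scaled between DMSO and no-protein wells. Replication: one well per compound.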
PP5 inh = blocks human protein phosphatase 5 activity | 320,000 tested, 0.18% active | P53041 | AID 1987 | purified PP5c, OMFP substrate fluorescence | inhibition, % at 6.7 µM;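 active = inhibition above the campaign's mean inhibition across all tested compounds plus 3 SD, cut at about 9.5% in these data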
Target sequence (P53041 whole entry, looked up): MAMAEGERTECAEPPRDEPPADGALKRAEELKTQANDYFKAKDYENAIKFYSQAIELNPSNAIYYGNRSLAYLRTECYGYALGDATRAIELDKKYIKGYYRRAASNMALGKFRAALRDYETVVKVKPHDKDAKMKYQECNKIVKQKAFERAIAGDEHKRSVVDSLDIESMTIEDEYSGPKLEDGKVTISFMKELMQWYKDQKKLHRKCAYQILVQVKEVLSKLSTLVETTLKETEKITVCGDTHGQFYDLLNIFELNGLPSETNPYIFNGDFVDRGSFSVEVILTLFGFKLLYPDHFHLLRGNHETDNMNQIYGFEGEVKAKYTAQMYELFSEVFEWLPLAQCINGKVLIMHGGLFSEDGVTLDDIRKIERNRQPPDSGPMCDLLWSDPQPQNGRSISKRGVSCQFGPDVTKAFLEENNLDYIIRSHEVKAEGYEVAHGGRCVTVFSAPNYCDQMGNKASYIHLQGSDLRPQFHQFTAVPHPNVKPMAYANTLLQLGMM
PKD1 kinase inh = PKD1 (human) kinase inhibition. AID 797. PKD1 kinase fluorescence polarization assay. inhibition, % (test concentration not listed). Q15139. 200,000 tested, 0.056% active; in the data active = inhibition above about 50%
p97 inhibitor = human p97 ATPase inhibition | 220,000 tested, 0.42% active | AID 1481 | recombinant p97 ATPase, Kinase-Glo ATP luminescence, 3 h | inhibition, % at 8 µM; in the data active = inhibition above about 15%
PP1 inh = counter-screen for PP5 inhibitors: inhibitors of human PP1-alpha; AID 2235; P62136; inhibition, % at 6.7 µM; 320,000 tested, 0.9% active; purified PP1alpha, OMFP fluorescence;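 active = inhibition above the mean inhibition of all tested compounds plus 3 SD, computed separately for each screening campaign, cut at about 15% in these data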
Hsp70 activator = Hsp70 transcriptional activation, primary screen | 200,000 tested, 0.04% active | HeLa Hsp70 promoter luciferase reporter, luminescence; scaled: vehicle 0, proteasome-inhibitor control 100% | activation, % at 10 µM;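 active = activation above the mean across all tested compounds plus 3 SD, cutoff set per campaign, cut at about 5.5% in these data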
Hits are given with their value. A selection: hits, their analogues and other compounds. The true share with any hit is near 1.5%.

What do the screens show for `CCc1c(C2(O)CCCCC2)[nH]c2cc(C(F)(F)F)ccc12`?
PP5 inh: inactive; PP1 inh: inactive

Results for CCOC(=O)CCSc1n[nH]c(=S)s1 ?
RBBP9 inhibitor: inactive; PP5 inh: inactive; p97 inhibitor: inactive; PP1 inh: inactive

What do the screens show for `O=C(Nc1nnc(-c2ccco2)o1)c1cccc(Cl)c1`?
RBBP9 inhibitor: inactive; PP5 inh: inactive; PKD1 kinase inh: inactive; p97 inhibitor: inactive; PP1 inh: inactive; Hsp70 activator: inactive

Results for CNC(=O)/C(C#N)=C/c1ccc(-c2ccccc2[N+](=O)[O-])o1 ?
RBBP9 inhibitor: inactive; PP5 inh: inactive; PKD1 kinase inh: inactive; p97 inhibitor: inactive; PP1 inh: inactive; Hsp70 activator: inactive

What do the screens show for `O=C(NCc1ccccc1)c1onc(CSc2ccc(F)c(F)c2)c1C(=O)NCc1ccccc1`?
PP5 inh: inactive; PP1 inh: inactive

Results for Cc1ccc2c(c1)N(C(=O)CCC(=O)NC1CCCCCC1)CC(C)O2 (stereo unspecified) ?
PP5 inh: inactive; PP1 inh: inactive

What do the screens show for `COc1ccc(C(C[N+](=O)[O-])c2c(C)[nH]n(-c3ccccc3)c2=O)cc1` (stereo unspecified)?
PP5 inh: inactive; PP1 inh: inactive

Results for COc1ccccc1N1CCN(CC(=O)Nc2ccccc2C(=O)NC(C)c2ccccc2)CC1 (stereo unspecified) ?
PP5 inh: inactive; PP1 inh: inactive

Results for CCOc1ccc(/C=C/C2=Cc3c(sc(NC(=O)CSc4n[nH]c(N)n4)c3C#N)C(C)(C)C2)cc1 ?
RBBP9 inhibitor: inactive; PP5 inh: inactive; PKD1 kinase inh: inactive; p97 inhibitor: inactive; PP1 inh: 22; Hsp70 activator: inactive

How did COc1ccccc1/C=N/NC(=O)c1ccc(CN2C(=O)c3cccc4cccc2c34)cc1 do in these assays?
RBBP9 inhibitor: inactive; PP5 inh: inactive; p97 inhibitor: inactive; PP1 inh: 16

How did Cc1ccc(O)c(C(=O)c2cc(C(=O)NCCc3ccccc3)c(=O)n(CCc3ccccc3)c2)c1 do in these assays?
RBBP9 inhibitor: inactive; PP5 inh: inactive; PKD1 kinase inh: inactive; p97 inhibitor: inactive; PP1 inh: 17; Hsp70 activator: inactive

Results for COc1cccc(/C=N/NC(=O)c2cc3c(OC)ccc(OC)c3[nH]2)c1O ?
PP5 inh: inactive; PP1 inh: 16

How did COc1ccc(O)c(C(=O)c2cc(C(=O)NCCc3ccccc3)c(=O)n(CCc3ccccc3)c2)c1 do in these assays?
RBBP9 inhibitor: inactive; PP5 inh: inactive; PKD1 kinase inh: inactive; p97 inhibitor: inactive; PP1 inh: inactive; Hsp70 activator: inactive

Results for O=C(Nc1ncn[nH]1)c1ccc(Cl)c(S(=O)(=O)Nc2ccc(Cl)cc2)c1 ?
RBBP9 inhibitor: inactive; PP5 inh: inactive; PKD1 kinase inh: inactive; p97 inhibitor: inactive; PP1 inh: 17; Hsp70 activator: inactive

What do the screens show for `CCOC(=O)CSc1n[nH]c(=S)s1`?
RBBP9 inhibitor: inactive; PP5 inh: inactive; p97 inhibitor: 15; PP1 inh: inactive

Results for Cc1cc(C)cc(C(=O)NC(CC(N)=O)c2ccc(N3CCC(Cc4ccccc4)CC3)c([N+](=O)[O-])c2)c1 (stereo unspecified) ?
PP5 inh: inactive; PP1 inh: inactive

What do the screens show for `COCCCN=C1NN=C(c2cc(C)n(Cc3ccccc3Cl)c2C)CS1`?
RBBP9 inhibitor: inactive; PP5 inh: inactive; PKD1 kinase inh: inactive; p97 inhibitor: inactive; PP1 inh: 15; Hsp70 activator: inactive

What do the screens show for `COc1ccc(-c2cc(C)no2)cc1S(=O)(=O)NCC1CCN(Cc2cc(C)ccc2C)CC1`?
PP5 inh: inactive; PP1 inh: inactive

How did COc1cccc(C(=O)Nc2ccc(-c3nc4ccccc4o3)c(O)c2)c1 do in these assays?
RBBP9 inhibitor: inactive; PP5 inh: inactive; PKD1 kinase inh: inactive; p97 inhibitor: inactive; PP1 inh: 16; Hsp70 activator: inactive

What do the screens show for `O=C(O)c1ccc2c(=O)n(Cc3ccccc3)c(SCc3ccc([N+](=O)[O-])cc3)nc2c1`?
PP5 inh: inactive; PP1 inh: 18

How did CC(=O)Nc1ccc2nc(-c3ccccn3)[nH]c2c1 do in these assays?
RBBP9 inhibitor: inactive; PP5 inh: inactive; PKD1 kinase inh: inactive; p97 inhibitor: inactive; PP1 inh: inactive; Hsp70 activator: inactive

Results for O=C1c2ccccc2C(O)(c2ccccc2)N1c1ccncc1 (stereo unspecified) ?
RBBP9 inhibitor: inactive; PP5 inh: inactive; p97 inhibitor: inactive; PP1 inh: 16

How did Cc1ccc(NC(=O)Nc2ccc3c(c2)OCO3)c(Br)c1 do in these assays?
PP5 inh: inactive; PP1 inh: 17

Results for COc1ccccc1/C=C(/CC(=O)NCc1ccc(F)cc1)c1nc2ccccc2s1 ?
RBBP9 inhibitor: inactive; PP5 inh: inactive; PKD1 kinase inh: inactive; p97 inhibitor: inactive; PP1 inh: 16; Hsp70 activator: inactive

What do the screens show for `Cc1nn(C)c(C)c1N1C(=O)c2cccc3c(Br)ccc(c23)C1=O`?
RBBP9 inhibitor: inactive; PP5 inh: inactive; PKD1 kinase inh: inactive; p97 inhibitor: inactive; PP1 inh: inactive; Hsp70 activator: inactive

Results for Cc1ccc(S(=O)(=O)N2CCN(C)CC2)cc1C ?
PP5 inh: inactive; PP1 inh: inactive

What do the screens show for `CCCCNC(=O)c1cccc(C(=O)NCCCC)c1`?
RBBP9 inhibitor: inactive; PP5 inh: inactive; PKD1 kinase inh: inactive; p97 inhibitor: inactive; PP1 inh: inactive; Hsp70 activator: inactive

Results for NC(N)=N/N=C/c1ccc(OCc2ccccc2Cl)cc1 ?
RBBP9 inhibitor: inactive; PP5 inh: inactive; PKD1 kinase inh: inactive; p97 inhibitor: inactive; PP1 inh: 17; Hsp70 activator: inactive

What do the screens show for `CC1=NN(c2nc(-c3ccc(C#N)cc3)cs2)C(=O)C1`?
RBBP9 inhibitor: inactive; PP5 inh: inactive; PKD1 kinase inh: inactive; p97 inhibitor: inactive; PP1 inh: inactive; Hsp70 activator: inactive

What do the screens show for `NC(=O)[C@H]1CC2(CC(c3cccc(NC(=O)COc4ccc(Cl)cc4)c3)=NO2)CN1C(=O)C(c1ccccc1)c1ccccc1` (stereo partly specified)?
PP5 inh: inactive; PP1 inh: 16

What do the screens show for `CCN=C1S/C(=C\c2cn(CC(=O)NCc3ccco3)c3ccccc23)C(=O)N1CC`?
PP5 inh: inactive; PP1 inh: 15

How did Cc1ccc(S(=O)(=O)Nc2nc(C)c(C)s2)cc1 do in these assays?
PP5 inh: inactive; PP1 inh: inactive
